Experimental data of several laboratories.
Lines come from different studies, so protocols differ.
Read-out: metabolic stability
Host: human

Structure (SMILES)	test system	conditions	scaled CLint [mL/min/kg]
O=C1c2ncc(COc3ccccc3)cc2CCN1c1ccc(F)cc1	liver microsomes	–	19
Nc1nc(-c2ccc(NC(=O)Nc3cc(Br)cc(Br)c3)cc2)c[nH]1	liver microsomes	5 µM, pH 7.4	< 10.4
Cc1coc([C@H]2C[C@H]3CSC(N)=N[C@@]3(c3ccc(F)cc3F)CO2)n1	liver microsomes	–	69.6
O=C1NCCc2nc(OCc3cccc(F)c3)ccc21	liver microsomes	–	25
CC(F)(F)CN1Cc2cc(C(F)(F)F)ncc2C2=CN=C(NCc3c(F)ccc4c3CCO4)N3C=NC(C1=O)C23 (centres unmarked)	liver microsomes	100 µM, 30 min	9.9
CC(C)(C)n1cc2c(n1)C(O)C(C)(C)C1(CCN(C(=O)c3ccc4[nH]ncc4c3)CC1)O2 (centres unmarked)	liver microsomes	–	17
Cn1cc([C@H]2C[C@H]3[C@@H](CF)SC(N)=N[C@@]3(c3ccc(F)cc3F)CO2)cn1	liver microsomes	–	< 8
O=C(c1ccc(F)cc1)C1CCN(CCn2c(=O)[nH]c3ccccc3c2=O)CC1	liver microsomes	–	44.8
CC(=O)Nc1cc(Nc2cc(NC3CC3)n3ncc(C#N)c3n2)ccc1N(C)C[C@@H]1CCCN1	hepatocytes	1 µM, serum-free	0.8
Cc1ccc(F)c2cc(C(=O)N[C@@H]3CCC[C@H](c4ccncc4)C3)[nH]c12	hepatocytes	0.5 µM, 2 h	32.3
Nc1nc(-c2ccc(NC(=O)Nc3cccc(-c4c[nH]c(N)n4)c3F)cc2F)c[nH]1	liver microsomes	5 µM, pH 7.4	< 20.8
C[C@H]1SC(N)=N[C@@]2(c3ccc(F)cc3F)CO[C@@H](c3cnn(C)c3)C[C@@H]12	liver microsomes	–	< 8
Cc1ccc(F)c2cc(C(=O)N[C@@H]3CCC[C@H](N4CCN(S(C)(=O)=O)CC4)C3)[nH]c12	hepatocytes	0.5 µM, 2 h	41
Cc1nc2ccc(C(=O)N3CCC4(CC3)Cc3cnn(C(C)C)c3C(O)C4)cc2[nH]1 (centres unmarked)	liver microsomes	–	< 8
Cc1cccnc1C(=O)Nc1ccc(N2C(=O)c3cccc(Cl)c3C2=O)c(Cl)c1	liver microsomes	1 µM, pH 7.4	16.1
Nc1nc(-c2ccc(NC(=O)Nc3ccc(-c4c[nH]c(N)n4)c(F)c3)cc2F)c[nH]1	liver microsomes	5 µM, pH 7.4	< 20.8
Cc1cc([C@H]2C[C@H]3[C@@H](CF)SC(N)=N[C@@]3(c3ccc(F)cc3F)CO2)on1	liver microsomes	–	< 8
Cc1ccc(F)c2cc(C(=O)N[C@@H]3CCC[C@H](N4CCN(C)C(=O)C4)C3)[nH]c12	hepatocytes	0.5 µM, 2 h	23.7
Cc1cc([C@H]2C[C@H]3CSC(N)=N[C@@]3(c3ccc(F)cc3F)CO2)on1	liver microsomes	–	55.2
O=C1c2ccc(COc3cccc(F)c3)nc2CCN1c1ccc(F)cc1	liver microsomes	–	8.8
